# From PubChem BioAssay
# PostGolgi yeast = growth inhibition of a yeast mutant, post-Golgi transport screen | post-Golgi transport phenotypic cell assay | AID 739 | inhibition, % at 10 µM | 98,000 tested, 0.9% active;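 further: yeast cells grown in 1536-well plates; yeast grown about 18 h at 30C before absorbance read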
# Ecoli tolC = growth inhibitors of E. coli BW25113 tolC mutant; OD615; growth inhibition, % at 10 µM (by protocol); 65,000 tested, 2.2% active; AID 573;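 active means growth inhibition at or above a cutoff equal to the mean over every tested compound plus 3 SD, cut at about 60% in these data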;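 further: growth measured after 20 h incubation at 37 °C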
#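 Signal: optical density read at 615 nm; Assay system: E. coli ΔtolC::kan strain BW25113; Times: 20 h incubation with compound, 37 °C; Dosing: 10 µM final, single dose.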
# Candida biofilm = kills Candida albicans biofilms; C. albicans biofilm + clotrimazole, Alamar Blue; inhibition, % at 6 µM; 85,000 tested, 0.14% active; AID 834;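 active means inhibition above 20%; inactive means inhibition below 20%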;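 further: preformed 24 hr biofilms exposed to compound for 48 hr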
# FAK inh = inhibitors of human focal adhesion kinase. 97,000 tested, 0.84% active. biochemical FAK kinase activity assay. inhibition, %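 (tested at 7 µM)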; in the data active means inhibition above about 19%
# Pyk2 oligo antag = Pyk2 (human) oligomerization antagonism | Q14289 | Q293 cells, Pyk2 FERM NanoBiT luminescence; stronger effect = lower value | z-score (the deposit names both 25 µM and 10 µM) | 99,000 tested, 0.83% active | AID 1347419;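 active means Z-score of -3 or lower, scaled per plate to the spread of control and sample wells; inactive means z-score above -3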;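 further: negative z-score means lost luminescence so less FERM oligomerization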
# Target sequence (Q14289 whole entry, looked up): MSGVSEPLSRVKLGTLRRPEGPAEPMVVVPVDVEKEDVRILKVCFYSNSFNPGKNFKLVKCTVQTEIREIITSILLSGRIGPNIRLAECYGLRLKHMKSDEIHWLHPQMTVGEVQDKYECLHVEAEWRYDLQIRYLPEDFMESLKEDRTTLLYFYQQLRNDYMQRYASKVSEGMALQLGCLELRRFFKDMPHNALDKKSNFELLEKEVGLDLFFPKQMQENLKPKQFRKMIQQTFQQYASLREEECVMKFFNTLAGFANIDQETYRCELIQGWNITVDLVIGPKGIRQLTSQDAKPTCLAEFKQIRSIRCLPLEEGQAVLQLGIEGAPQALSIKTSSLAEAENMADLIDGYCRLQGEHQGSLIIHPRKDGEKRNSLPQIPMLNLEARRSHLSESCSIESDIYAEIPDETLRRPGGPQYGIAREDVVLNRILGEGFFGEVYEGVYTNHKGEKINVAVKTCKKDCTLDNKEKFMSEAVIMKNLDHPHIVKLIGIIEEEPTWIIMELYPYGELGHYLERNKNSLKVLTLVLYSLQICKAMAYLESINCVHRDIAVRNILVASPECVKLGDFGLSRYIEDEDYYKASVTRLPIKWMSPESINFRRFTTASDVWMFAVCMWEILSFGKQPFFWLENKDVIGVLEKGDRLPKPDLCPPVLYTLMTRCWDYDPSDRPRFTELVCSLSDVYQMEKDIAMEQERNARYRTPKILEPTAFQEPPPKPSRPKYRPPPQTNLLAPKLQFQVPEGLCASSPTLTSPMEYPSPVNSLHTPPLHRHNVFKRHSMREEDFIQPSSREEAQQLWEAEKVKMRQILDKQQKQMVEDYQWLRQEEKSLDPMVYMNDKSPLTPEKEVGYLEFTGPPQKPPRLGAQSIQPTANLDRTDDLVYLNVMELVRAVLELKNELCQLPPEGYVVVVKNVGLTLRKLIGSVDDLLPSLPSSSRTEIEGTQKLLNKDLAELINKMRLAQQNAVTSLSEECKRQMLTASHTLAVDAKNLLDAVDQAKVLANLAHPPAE
# PostGolgi ctrl = yeast control strain growth, post-Golgi counter-screen; efflux-deficient yeast background strain, growth absorbance A615, 16 h; inhibition, % at 10 µM; 98,000 tested, 5% active
# Numbers stand for hits; – = inactive; · = not tested or not shown. Shown are actives, neighbours in structure and some others; about 6.9% of the full set was active somewhere. Unless noted, no stated cut-off is given here; in the data, active means inhibition above about 30%; inactive means the rest.
SMILES,PostGolgi yeast,Ecoli tolC,Candida biofilm,FAK inh,Pyk2 oligo antag,PostGolgi ctrl
Cc1cc(C)n2[nH]c(=O)c(N=Nc3cccc(Cl)c3)c2n1,–,·,·,–,–,39
O=c1c2[nH]c3ccc(F)cc3c2ncn1CCN1CCN(Cc2ccccc2)CC1,–,–,–,·,·,–
CCc1oc2ccccc2c1C(=O)CCN1CCCCC1,–,–,–,–,–,36
CCc1ccc2c(c1)c(N=NC1=NC(=O)CS1)c(O)n2CC,–,·,·,–,–,–
Cc1cccc(-c2nnc(SCc3nc4ccccc4[nH]3)n2Cc2ccco2)c1,–,–,–,–,–,–
CCn1cc(C(=O)NCc2ccco2)c(=O)c2cc(S(=O)(=O)N3CCCCCC3)ccc21,–,–,–,–,–,–
CCCCN1C2=NCCCN2c2ccccc21,–,·,–,–,–,–
CC1(C)CC(=O)C2=C(C1)OC(N)=C(C#N)C21C(=O)N2CCCc3cccc1c32 (centres undefined),–,–,–,–,–,34
COC(=O)c1ccc(-n2nnnc2SCC(=O)Nc2cc(OC)ccc2OC)cc1,–,–,–,–,–,–
Clc1ccc(SCCCCn2cncn2)cc1,–,–,–,–,–,–
Cc1ccc(S(=O)(=O)N[C@H](C(=O)OCn2nnc3ccccc3c2=O)C(C)C)cc1,–,·,–,–,–,35
Nc1ccc(C(O)(C(F)(F)F)C(F)(F)F)cc1,–,·,–,–,–,–
O=C(NCC(c1cccnc1)N1CCN(c2ccccc2)CC1)c1ccc2c(c1)OCO2 (centres undefined),74,–,–,–,–,–
O=C(Nc1cccc2ccccc12)/C(Cl)=C/c1ccccc1,–,·,·,–,–,–
Cc1cccc2sc(NC(=O)C3CCCN(S(=O)(=O)c4cccc5nonc45)C3)nc12 (centres undefined),–,–,–,–,–,–
CC1CCC(C(C)C)C(OC(=O)COC(=O)c2ccc(=O)[nH]c2)C1 (centres undefined),–,63,–,–,–,–
C=CCc1c(C)c(C#N)c2nc3ccccc3n2c1NCCN(C)C,82,–,–,–,–,74
O=c1c2[nH]c3ccccc3c2ncn1CCCn1ccnc1,–,–,–,–,–,–
Cc1nc(C(=O)Nc2ccc(Cl)cc2Cl)nn1-c1cc(OC(C)C)c(Cl)cc1Cl,–,·,·,–,–,–
O=C(CCc1ccccc1)Nc1nc2n(n1)C(c1ccccc1)CC(=O)N2 (centres undefined),–,–,–,–,–,–
COC(=O)c1ccc(NC(=O)CSCc2ccc(C)cc2)cc1,–,·,–,–,–,–
COc1ccccc1OCC(=O)N(Cc1nc(-c2ccc(Cl)cc2)no1)C(C)C,–,–,–,–,·,46
COc1ccc(-n2c(=O)c3ccccc3n(CC(=O)NC3CCCC3)c2=O)cc1,–,–,–,–,–,37
COC(=O)c1sc(N2C(=O)C(O)=C(C(=O)c3ccc(C)o3)C2c2ccc(F)cc2)nc1C (centres undefined),–,65,–,–,–,–
O=C(c1ccc(COc2ccc3c(c2)CCC3)o1)N1CCN(c2ccccc2)CC1,·,67,·,–,–,·
SMILES,PostGolgi yeast,Ecoli tolC,Candida biofilm,FAK inh,Pyk2 oligo antag,PostGolgi ctrl
O=S(=O)(c1ccccc1)c1ccc(NCc2ccco2)cc1,–,–,–,·,–,–
Cc1nn2c(-c3ccc(Cl)cc3)nnc2s1,·,–,–,·,–,·
O=C(NCC(c1cccnc1)N1CCN(c2ccc(F)cc2)CC1)OCc1ccccc1 (centres undefined),59,–,–,–,–,–
CCOc1ccc(-c2[nH]ncc2Oc2ccccc2OCC)c(O)c1,91,95,–,–,–,57
C/C(=N\OC(=O)NC(C)C)c1sc(-c2ccc(Cl)cc2)nc1C,–,·,·,–,–,36
C/C(Nc1ccc(Cl)cc1)=C(/C#N)C(N)=O,–,·,50,–,–,–
COc1ccc(C)cc1S(=O)(=O)N1CCN(S(=O)(=O)c2cc(C)ccc2OC)C(C)C1 (centres undefined),–,–,–,–,–,–
CCN(CCCNC(=O)c1[nH]c(C)c(C(C)=O)c1C)c1cccc(C)c1,–,98,–,–,–,–
Cc1c(NC(=O)c2noc3c2CCc2ccccc2-3)c(=O)n(-c2ccccc2)n1C,·,–,–,–,·,·
Cc1ccc(S(=O)(=O)NC(C)C(c2cccs2)N2CCN(C)CC2)cc1 (centres undefined),·,–,–,–,–,·
Cc1cccc(NS(=O)(=O)c2cc(C(=O)N3CCN(C)CC3)ccc2C)c1,–,·,–,–,–,32
CCOC(=O)c1csc(NC(=O)C2CCCCC2)n1,–,–,–,–,·,–
O=S(=O)(N1CCCCC1)n1c(Cc2ccccc2)nc2ccccc21,–,100,–,–,–,37
CN1C(=O)/C(=C2\SC(N3CCCCCC3)=NC2=O)c2ccccc21,–,·,–,–,–,42
Oc1ccc(Br)cc1-c1cc(-c2ccccc2)n[nH]1,·,·,–,–,–,·
CCOC(=O)c1sc(-c2ccc(Br)cc2)cc1N,–,·,–,–,–,45
CCCC(C1=C(O)CC(C)(C)CC1=O)C1C(=O)CC(C)(C)CC1=O (centres undefined),·,·,–,–,–,·
Cc1ccc(O)c(-c2cc(-c3cccc(F)c3)n[nH]2)c1,–,·,–,–,–,70
Cc1ccc(O)c(-c2cc(-c3ccccc3F)[nH]n2)c1,–,·,–,–,–,67
Cc1ccc(S(=O)(=O)NC2=C(N3CCN(Cc4ccccc4)CC3)C(=O)c3ccccc3C2=O)cc1,–,·,–,–,·,46
N#Cc1c(C(F)(F)F)cc(-c2ccco2)nc1SCc1ccncc1,–,–,–,–,–,49
O=C1CC(Nc2ccc(N3CCOCC3)cc2)C(=O)N1c1ccccc1 (centres undefined),–,·,–,–,–,–
Cc1cc(NC(c2cccnc2)c2c(C)[nH]c3ccccc23)no1 (centres undefined),–,–,27,·,–,–
Cn1c(NCC(O)CO)nc2c1c(=O)n(Cc1ccc(Cl)c(Cl)c1)c(=O)n2C (centres undefined),–,·,–,–,–,–
CC1CCCN(S(=O)(=O)c2ccc(C(=O)Nc3nnc(-c4ccccc4Cl)o3)cc2)C1 (centres undefined),–,100,–,–,-3.8,–
CCN(CC)CCOC(=O)C1(c2ccccc2)CCCC1,–,·,–,–,–,–
CCOc1cc(/C=N/N=C(\N)c2nonc2N)cc(Br)c1OCc1cccc2ccccc12,–,·,–,–,–,–
CCOc1ccc(Cl)cc1S(=O)(=O)n1cnc2cc(C)c(C)cc21,–,·,–,–,–,40
S=C(Nc1ccccc1)N1CCn2c1nc1ccccc12,–,·,–,–,–,38
O=C(CSc1ncccn1)Nn1cnnc1,–,–,–,·,–,–
